Results on one compound are retold here after ChEMBL document CHEMBL5055621, “Synthesis and Characterization of the Novel Rodent-Active and CNS-Penetrant P2X7 Receptor Antagonist Lu AF27139” (J Med Chem, 2021).

In data set [1] the test system is THP-1. The data set can be described thus: Antiinflammatory activity against human THP-1 cells assessed as reduction in LPS and BzATP-induced IL-1beta release measured after 50 mins by microplate reader. As to conditions: THP-1, 50 min; call rule not given here. In kind it is functional, cell-based. The method in brief:
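THP-1 cells were differentiated with IFN-γ 10 ng/mL for 48 h and primed with LPS (100 ng/mL final) for 3.5 h at 10k cells/well. Compound was added for 20 min, then BzATP (1 mM final) for 30 min at 37 °C. Supernatant IL-1β was read by human AlphaLISA.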

Data set [2] deals with T1, P2X purinoceptor 7 (Homo sapiens, UniProt Q99572).
T1 sequence (Q99572 whole entry): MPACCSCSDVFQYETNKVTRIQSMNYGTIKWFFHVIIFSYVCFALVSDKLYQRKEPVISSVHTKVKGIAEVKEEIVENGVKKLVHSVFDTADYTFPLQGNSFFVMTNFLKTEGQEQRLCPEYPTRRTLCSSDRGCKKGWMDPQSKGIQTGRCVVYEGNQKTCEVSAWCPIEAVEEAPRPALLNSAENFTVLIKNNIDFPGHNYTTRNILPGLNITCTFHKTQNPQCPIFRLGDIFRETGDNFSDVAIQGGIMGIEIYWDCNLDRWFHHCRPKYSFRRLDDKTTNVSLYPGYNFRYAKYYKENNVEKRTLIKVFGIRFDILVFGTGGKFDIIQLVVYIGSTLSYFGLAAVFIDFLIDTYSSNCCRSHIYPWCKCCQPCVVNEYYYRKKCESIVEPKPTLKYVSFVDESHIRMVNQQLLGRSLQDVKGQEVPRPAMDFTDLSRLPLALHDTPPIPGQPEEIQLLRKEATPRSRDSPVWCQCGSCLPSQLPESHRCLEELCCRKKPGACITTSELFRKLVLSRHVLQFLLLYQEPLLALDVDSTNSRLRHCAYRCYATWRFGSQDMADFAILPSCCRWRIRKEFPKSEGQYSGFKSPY
The data set can be described thus: Displacement of [3H]-A-804598 from human P2X7 receptor expressed in HEK293 cell membrane by in vitro binding assay. Format: cell membranes. (In general: Loss of bound radioactivity is the signal in a displacement assay; it reports binding, not function.)

Data set [3] can be described thus: Efflux ratio of permeability across basolateral to apical side over apical to basolateral side in MDCK2-MDR1 cells. Format: ADME, cell-based, Canis lupus familiaris. As to conditions: dog, MDCK-MDR1. The method in brief: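 MDR1-MDCK monolayers; permeability measured in both A-to-B and B-to-A directions, in triplicate. Efflux ratio taken as B:A over A:B permeation.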

Data set [4] has as its target T2, P2X purinoceptor 7 (Rattus norvegicus, UniProt Q64663).
T2 sequence (Q64663 whole entry): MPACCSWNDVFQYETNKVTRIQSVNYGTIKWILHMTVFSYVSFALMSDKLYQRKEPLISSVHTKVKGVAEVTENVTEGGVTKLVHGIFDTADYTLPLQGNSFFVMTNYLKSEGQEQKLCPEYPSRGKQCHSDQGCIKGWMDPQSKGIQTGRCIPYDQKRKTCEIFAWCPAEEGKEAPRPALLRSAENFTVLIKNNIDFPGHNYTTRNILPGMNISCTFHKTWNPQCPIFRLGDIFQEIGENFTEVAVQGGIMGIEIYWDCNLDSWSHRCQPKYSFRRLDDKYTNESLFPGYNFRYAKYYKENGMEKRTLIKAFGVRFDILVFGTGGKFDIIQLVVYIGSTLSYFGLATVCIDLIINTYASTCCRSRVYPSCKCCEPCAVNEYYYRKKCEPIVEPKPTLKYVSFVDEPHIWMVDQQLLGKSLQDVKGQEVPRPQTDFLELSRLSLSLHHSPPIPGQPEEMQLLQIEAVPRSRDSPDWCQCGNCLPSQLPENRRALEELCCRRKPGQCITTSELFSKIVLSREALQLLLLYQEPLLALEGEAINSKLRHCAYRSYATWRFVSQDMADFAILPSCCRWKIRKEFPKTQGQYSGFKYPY
The data set can be described thus: Antagonist activity at rat P2X7 receptor expressed in HEK293 cells assessed as inhibition of BzATP-induced current at -60 mV by whole cell QPatch electrophysiology. In kind it is cell-based. The procedure, abridged: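 QPatch automated whole-cell recording was done on rat P2X7-HEK293 cells held at −60 mV. External solution contained 0.1 mM MgCl2 and 0.3 mM CaCl2 (pH 7.4); the CsCl/EGTA internal was pH 7.2.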

Data set [5] is described as follows: Thermodynamic solubility of the compound by shake flask HPLC method. Format: physicochemical. As to conditions: read-out: Therm_solubility. The procedure, abridged: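 Thermodynamic solubility was measured by shake flask with HPLC quantification.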
In data set [6] the target is Cytochrome P450 2C19 (Homo sapiens, UniProt P33261). Briefly: Time dependent inhibition of CYP2C19 (unknown origin) upto 25 uM. Format: ADME.
Chain of Cytochrome P450 2C19 (P33261 whole entry): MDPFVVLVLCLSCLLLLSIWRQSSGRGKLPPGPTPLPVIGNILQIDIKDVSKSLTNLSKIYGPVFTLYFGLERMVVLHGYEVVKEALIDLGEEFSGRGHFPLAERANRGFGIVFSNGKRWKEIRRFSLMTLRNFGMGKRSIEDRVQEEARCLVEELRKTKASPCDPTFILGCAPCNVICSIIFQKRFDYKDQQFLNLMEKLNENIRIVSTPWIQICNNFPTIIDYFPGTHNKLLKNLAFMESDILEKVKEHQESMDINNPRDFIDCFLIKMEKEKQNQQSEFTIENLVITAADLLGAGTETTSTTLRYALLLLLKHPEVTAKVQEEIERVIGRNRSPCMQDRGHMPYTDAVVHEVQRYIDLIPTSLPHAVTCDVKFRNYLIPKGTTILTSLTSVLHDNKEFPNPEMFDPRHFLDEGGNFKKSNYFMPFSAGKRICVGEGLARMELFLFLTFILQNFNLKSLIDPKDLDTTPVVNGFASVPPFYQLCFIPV
Data set [7] in a line: Tmax in rat at 2 mg/kg, po. As to conditions: in vivo. Format: ADME, organism-based. The method in brief:
(§1)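 Rats received 1 mg/kg iv or 2 mg/kg po. The plasma concentration–time profile was analysed by a noncompartmental model to give half-life, Cmax, Tmax and absolute oral bioavailability.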

Data set [8] is described as follows: Cmax in rat at 2 mg/kg, po. In kind it is ADME, organism-based. Further details: dose 2 mg/kg, route po. As to conditions: in vivo. The method in brief:
as §1

Data set [9] in a line: Absolute oral bioavailability in rat at 2 mg/kg. Format: ADME, organism-based. As to conditions: in vivo. The procedure, abridged: as §1
Data set [10] can be described thus: Free plasma concentration in rat at 10 mg/kg, po after 1 hr by ex vivo equilibrium dialysis. In kind it is ADME, organism-based. The method in brief: (§2)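 Male Sprague–Dawley rats were dosed orally at 1–100 mg/kg, and total plasma concentration was measured at 1 and 2 h. This was multiplied by fraction unbound from ex vivo equilibrium dialysis; mean ± SEM, n = 3 animals.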
(In general: In equilibrium dialysis only unbound substance equilibrates across the membrane.)

Data set [11] can be described thus: Free plasma concentration in rat at 100 mg/kg, po after 1 hr by ex vivo equilibrium dialysis. Format: ADME, organism-based. The procedure, abridged:
as §2

Data set [12] is described as follows: Free plasma concentration in rat at 1 mg/kg, po after 2 hrs by ex vivo equilibrium dialysis. In kind it is ADME, organism-based. The procedure, abridged: as §2
The subject of data set [13] is Rattus norvegicus. Briefly: Toxicity in Sprague-Dawley rat assessed as histological changes up to 150 mg/kg, po by 7 days exploratory toxicology study. In kind it is organism-based. To be noted: in vivo, 168 h, time 7 day. The procedure, abridged: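 Exploratory 7-day repeat oral toxicity study in male and female rats at doses from 3 up to 150 mg/kg po. Endpoints were macroscopic pathology, histology and hematology.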

Data set [14] concerns Mus musculus. The data set can be described thus: Toxicity in C57BL/6NCrl mouse assessed as histological changes up to 100 mg/kg, po bid by 14 days exploratory toxicology study. In kind it is organism-based. To be noted: in vivo, 336 h, time 14 day. The procedure, abridged:
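Exploratory 14-day repeat oral toxicity study in mice with dosing twice daily (bid) up to 100 mg/kg. Endpoints were macroscopic pathology, histology and hematology.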

Data set [15] can be described thus: Cmax in male rat at 3 mg/kg, po after 7 days. Format: ADME, organism-based. More on the design: dose 3 mg/kg, time 7 day, route po. To be noted: in vivo.
A short description of data set [16]: Tmax in female mouse at 100 mg/kg, po after 14 days. As to conditions: in vivo.
Data set [17] in a line: Apparent permeability across apical to basolateral side in MDCK-MDR1 cells by LC-MS/MS analysis. To be noted: dog.

Values after ≈ are worked out from the molar mass of the structure shown. Where only a bound is given, the exact number is not on record here.

For orientation: IC50 means the concentration that inhibits the measured activity by half. What is called Ki is a dissociation constant, usually derived from enzyme kinetics or from competition with a known ligand. As a reminder, the efflux ratio is a quotient of directional permeabilities that is used to spot active efflux. The term Tmax denotes the time from dosing to the highest level. One may read the Cmax as the highest concentration seen after dosing. One may read the bioavailability as the share of a dose that reaches the circulation, judged against a reference dose that is usually intravenous.

For the compound `O=C(NC[C@H](c1ccc(Cl)cc1)N1CCOCC1)c1sc(-c2ncccn2)nc1C(F)(F)F`, the half-inhibitory concentration (IC50) in [1] worked out at 38 nM; in data set [4], 66 nM. Moreover, the inhibition constant (Ki) in data set [2] worked out at 55 nM. Besides, the efflux ratio in [3] is 0.81. Moreover, the solubility thermodynamic in data set [5] was determined as 16 µg/mL (≈ 32.1 µM). Moreover, in data set [6], the TDI entry is on record as “Not Active”. For the same compound, the results for the Tmax in [7] and in data set [16] were 34.8 min and 60 min, respectively. In addition, the Cmax in [8] was 2700 nM; in [15], 4640 nM. In [9], this compound registered a bioavailability of at least 100%. Further, the “Cp(f)” value in data set [10] amounted to 381 nM; in [11], 1460 nM; in data set [12] it was 22.8 nM. Besides, the Activity entry in data set [13] and in [14] was “Non-Toxic” in each case. Further, the Papp A:B in data set [17] worked out at 15 ×10⁻⁶ cm/s.
